Results as given in ChEMBL document CHEMBL4765369, “Optimal linker length for small molecule PROTACs that selectively target p38α and p38β for degradation” (Eur J Med Chem, 2020).
Activity calls are given as the source filed them. The rule behind the calls is not given here.

Columns and labels:
[1] = target: T1, Protein cereblon/Mitogen-activated protein kinase 14 (Homo sapiens, UniProt Q16539+Q96SW2); experiment: Protac activity at CRBN/p38alpha in human T47D cells assessed as p38alpha degradation at 10 uM measured after 24 hrs by immunoblotting analysis; assay type: cell-based
Outline: (§1)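 BBL358 or T47D cells given compound 10 µM for 24 h. RIPA lysates run on SDS-PAGE and immunoblotted for p38α. Odyssey infrared band intensities give p38α/tubulin ratio, normalised to untreated cells and reported as % degradation. Mean ±SEM with n=2 or more (one set: n=2 BBL358, n=1 T47D).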
Target sequence in this assay (Q16539 2-360 limits assumed): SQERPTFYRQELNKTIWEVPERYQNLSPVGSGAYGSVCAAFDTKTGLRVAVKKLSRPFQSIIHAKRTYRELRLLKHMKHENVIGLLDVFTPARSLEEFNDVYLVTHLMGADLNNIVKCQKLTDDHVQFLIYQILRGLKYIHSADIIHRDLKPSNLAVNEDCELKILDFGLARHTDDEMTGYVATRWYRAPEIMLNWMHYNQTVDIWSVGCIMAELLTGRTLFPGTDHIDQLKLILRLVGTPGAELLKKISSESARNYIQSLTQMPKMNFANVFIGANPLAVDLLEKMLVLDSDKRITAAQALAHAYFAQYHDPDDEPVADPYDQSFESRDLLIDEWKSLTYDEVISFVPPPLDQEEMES
Target sequence in this assay (Q96SW2 whole entry partner): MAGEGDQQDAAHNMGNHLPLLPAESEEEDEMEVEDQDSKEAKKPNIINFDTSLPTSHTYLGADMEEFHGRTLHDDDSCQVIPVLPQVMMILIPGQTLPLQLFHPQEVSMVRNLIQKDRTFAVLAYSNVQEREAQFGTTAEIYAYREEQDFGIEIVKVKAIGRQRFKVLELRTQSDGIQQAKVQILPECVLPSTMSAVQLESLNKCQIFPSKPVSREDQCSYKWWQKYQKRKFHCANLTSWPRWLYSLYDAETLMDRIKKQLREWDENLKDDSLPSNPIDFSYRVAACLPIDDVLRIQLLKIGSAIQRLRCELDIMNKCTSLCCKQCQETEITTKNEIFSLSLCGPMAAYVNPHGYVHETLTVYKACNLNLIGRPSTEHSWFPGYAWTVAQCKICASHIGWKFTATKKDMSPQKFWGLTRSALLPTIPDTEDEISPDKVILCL

[2] = target: T1, Protein cereblon/Mitogen-activated protein kinase 14; experiment: Protac activity at CRBN/p38alpha in human BBL358 cells assessed as p38alpha degradation at 10 uM measured after 24 hrs by immunoblotting analysis; assay type: cell-based; outline: as §1
Target sequence in this assay (Q16539 2-360 limits assumed): as the sequence (Q16539 2-360 limits assumed) above
Target sequence in this assay (Q96SW2 whole entry partner): as the sequence (Q96SW2 whole entry partner) above

[3] = target: T1, Protein cereblon/Mitogen-activated protein kinase 14; experiment: Protac activity at CRBN/p38alpha in human MDA-MB-231 cells assessed as reduction in UV-induced MK2 phosphorylation at 1 uM after 48 hrs by immunoblotting analysis; assay type: cell-based
Outline: (§2)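 MDA-MB-231 cells pre-incubated with compound, then p38α pathway stimulated with UV at 30 J/m2; PH797804 reference at 2 µM. Lysates immunoblotted for phospho-MK2. Cells grown in DMEM with 10% FBS at 37 °C, 5% CO2.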
Target sequence in this assay (Q16539 2-360 limits assumed): as the sequence (Q16539 2-360 limits assumed) above
Target sequence in this assay (Q96SW2 whole entry partner): as the sequence (Q96SW2 whole entry partner) above

[4] = Protac activity at CRBN/p38alpha in mouse bone marrow derived macrophages assessed as p38alpha degradation at 1 uM measured after 24 hrs by immunoblotting analysis; details: Macrophage
[5] = target: T1, Protein cereblon/Mitogen-activated protein kinase 14; experiment: Protac activity at CRBN/p38alpha in […] cells assessed as p38alpha degradation at 1 uM measured after 24 hrs by immunoblotting analysis; assay type: cell-based
Target sequence in this assay (Q16539 2-360 limits assumed): as the sequence (Q16539 2-360 limits assumed) above
Target sequence in this assay (Q96SW2 whole entry partner): as the sequence (Q96SW2 whole entry partner) above

[6] = target: T1, Protein cereblon/Mitogen-activated protein kinase 14; experiment: Protac activity at CRBN/p38alpha in human MDA-MB-231 cells assessed as p38alpha degradation measured after 24 hrs by immunoblotting analysis; assay type: cell-based
Outline: (§3)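 T47D and MDA-MB-231 cells treated with a concentration series for 24 h; lysates immunoblotted for p38α. p38α/tubulin band ratio normalised to untreated cells; DC50 (conc. giving 50% degradation) fitted from biological duplicates.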
Target sequence in this assay (Q16539 whole entry): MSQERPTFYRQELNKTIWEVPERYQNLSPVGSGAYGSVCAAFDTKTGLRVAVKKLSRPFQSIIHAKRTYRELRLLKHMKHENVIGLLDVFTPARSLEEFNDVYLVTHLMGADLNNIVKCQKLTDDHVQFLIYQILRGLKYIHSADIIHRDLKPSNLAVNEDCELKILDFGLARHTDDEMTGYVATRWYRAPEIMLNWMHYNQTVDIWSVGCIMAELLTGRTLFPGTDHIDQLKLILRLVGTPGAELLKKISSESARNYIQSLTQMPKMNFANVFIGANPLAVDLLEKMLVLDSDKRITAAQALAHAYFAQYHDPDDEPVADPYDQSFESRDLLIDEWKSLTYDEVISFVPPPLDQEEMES
Target sequence in this assay (Q96SW2 whole entry): as the sequence (Q96SW2 whole entry partner) above

[7] = target: T1, Protein cereblon/Mitogen-activated protein kinase 14; experiment: Protac activity at CRBN/p38alpha in human MDA-MB-231 cells assessed as reduction in UV-induced MK2 phosphorylation at 1 uM after 24 hrs by immunoblotting analysis; assay type: cell-based; outline: as §2
Target sequence in this assay (Q16539 2-360 limits assumed): as the sequence (Q16539 2-360 limits assumed) above
Target sequence in this assay (Q96SW2 whole entry partner): as the sequence (Q96SW2 whole entry partner) above

[8] = Induction of change in p38alpha protein expression in human MDA-MB-231 cells at 1 uM incubated for 16 hrs by mass spectrometry based proteomic analysis; assay type: cell-based; details: mda-mb-231, 16 h
Outline: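 MDA-MB-231 cells SILAC-labelled to ≥95% in arginine/lysine-free DMEM-F12 with 2% dialysed FBS; heavy cells got compound, light cells got DMSO, 16 h. Lysis in 4% SDS, 0.1 M DTT, Tris pH 7.6; FASP trypsin digestion overnight at 37 °C; nano-LC C18 MS/MS with 300 min run; protein-level heavy/light change.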

[9] = target: T2, Protein cereblon/Mitogen-activated protein kinase 11 (Homo sapiens, UniProt Q15759+Q96SW2); experiment: Protac activity at CRBN/p38beta in human T47D cells assessed as p38beta degradation at 1 uM measured after 24 hrs by immunoblotting analysis; assay type: cell-based
Target sequence in this assay (Q15759 whole entry): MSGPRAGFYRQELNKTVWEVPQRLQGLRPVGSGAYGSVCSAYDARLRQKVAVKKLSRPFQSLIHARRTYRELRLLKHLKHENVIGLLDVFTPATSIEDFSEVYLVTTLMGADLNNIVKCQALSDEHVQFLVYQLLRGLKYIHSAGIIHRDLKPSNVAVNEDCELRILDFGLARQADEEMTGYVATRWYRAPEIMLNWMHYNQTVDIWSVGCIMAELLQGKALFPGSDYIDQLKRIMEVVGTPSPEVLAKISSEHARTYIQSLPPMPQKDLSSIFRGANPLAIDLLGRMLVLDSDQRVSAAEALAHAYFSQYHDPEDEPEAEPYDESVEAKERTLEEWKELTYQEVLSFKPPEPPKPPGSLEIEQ
Target sequence in this assay (Q96SW2 whole entry): as the sequence (Q96SW2 whole entry partner) above

[10] = target: T2, Protein cereblon/Mitogen-activated protein kinase 11; experiment: Protac activity at CRBN/p38beta in human retina epithelial cells assessed as p38beta degradation at 1 uM measured after 24 hrs by immunoblotting analysis; assay type: tissue-based; details: Epithelial cell
Target sequence in this assay (Q15759 whole entry, looked up): as the sequence (Q15759 whole entry) above
Target sequence in this assay (Q96SW2 whole entry, looked up): as the sequence (Q96SW2 whole entry partner) above

[11] = target: T2, Protein cereblon/Mitogen-activated protein kinase 11; experiment: Protac activity at CRBN/p38beta in […] cells assessed as p38beta degradation at 1 uM measured after 24 hrs by immunoblotting analysis; assay type: cell-based
Target sequence in this assay (Q15759 whole entry, looked up): as the sequence (Q15759 whole entry) above
Target sequence in this assay (Q96SW2 whole entry, looked up): as the sequence (Q96SW2 whole entry partner) above

[12] = target: T1, Protein cereblon/Mitogen-activated protein kinase 14; experiment: Protac activity at CRBN/p38alpha in human retina epithelial cells assessed as p38alpha degradation at 1 uM measured after 24 hrs by immunoblotting analysis; assay type: tissue-based; details: Epithelial cell
Target sequence in this assay (Q16539 2-360 limits assumed): as the sequence (Q16539 2-360 limits assumed) above
Target sequence in this assay (Q96SW2 whole entry partner): as the sequence (Q96SW2 whole entry partner) above

[13] = target: T1, Protein cereblon/Mitogen-activated protein kinase 14; experiment: Protac activity at CRBN/p38alpha in human T47D cells assessed as p38alpha degradation measured after 24 hrs by immunoblotting analysis; assay type: cell-based; outline: as §3
Target sequence in this assay (Q16539 whole entry): as the sequence (Q16539 whole entry) above
Target sequence in this assay (Q96SW2 whole entry): as the sequence (Q96SW2 whole entry partner) above

[14] = Protac activity at CRBN/p38beta in mouse bone marrow derived macrophages assessed as p38beta degradation at 1 uM measured after 24 hrs by immunoblotting analysis; details: Macrophage
[15] = target: T2, Protein cereblon/Mitogen-activated protein kinase 11; experiment: Protac activity at CRBN/p38beta in human MDA-MB-231 cells assessed as p38beta degradation at 1 uM measured after 24 hrs by immunoblotting analysis; assay type: cell-based
Target sequence in this assay (Q15759 whole entry): as the sequence (Q15759 whole entry) above
Target sequence in this assay (Q96SW2 whole entry): as the sequence (Q96SW2 whole entry partner) above

[16] = target: T1, Protein cereblon/Mitogen-activated protein kinase 14; experiment: Protac activity at CRBN/p38alpha in human T47D cells assessed as p38alpha degradation at 1 uM measured after 24 hrs by immunoblotting analysis; assay type: cell-based
Outline: (§4)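 MDA-MB-231 and T47D cells exposed 24 h to 1 µM; N-methylated imide analogues tested alongside. RIPA lysates immunoblotted for p38α, intensities quantified from infrared imaging.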

[17] = target: T1, Protein cereblon/Mitogen-activated protein kinase 14; experiment: Protac activity at CRBN/p38alpha in human MDA-MB-231 cells assessed as p38alpha degradation at 1 uM measured after 24 hrs by immunoblotting analysis; assay type: cell-based; outline: as §4

SMILES	Activity [1] [%]	Activity [2] [%]	other results
Cc1ccc(C(=O)NCCOCCOCCOCCOCCOCCOCCNc2cccc3c2C(=O)N(C2CCC(=O)NC2=O)C3=O)cc1-n1c(C)cc(OCc2ccc(F)cc2F)c(Br)c1=O (centres undefined)	20	82	
Cc1ccc(C(=O)NCCOCCOCCNc2cccc3c2C(=O)N(C2CCC(=O)NC2=O)C3=O)cc1-n1c(C)cc(OCc2ccc(F)cc2F)c(Br)c1=O (centres undefined)		60	
Cc1ccc(C(=O)NCCCCNC(=O)c2ccc3c(c2)C(=O)N(C2CCC(=O)NC2=O)C3=O)cc1-n1c(C)cc(OCc2ccc(F)cc2F)c(Br)c1=O (centres undefined)		40	
Cc1ccc(C(=O)NCCCCc2cn(CCCC(=O)NCCOCCOCCNC(=O)c3ccc4c(c3)C(=O)N(C3CCC(=O)N(Cc5ccccc5[N+](=O)[O-])C3=O)C4=O)nn2)cc1-n1c(C)cc(OCc2ccc(F)cc2F)c(Br)c1=O (centres undefined)	76	0.5	
Cc1ccc(C(=O)NCCCCc2cn(CCCC(=O)NCCOCCOCCNc3cccc4c3C(=O)N(C3CCC(=O)N(Cc5ccccc5[N+](=O)[O-])C3=O)C4=O)nn2)cc1-n1c(C)cc(OCc2ccc(F)cc2F)c(Br)c1=O (centres undefined)	20	3	
Cc1ccc(C(=O)NCCOCCOCCNC(=O)c2ccc3c(c2)C(=O)N(C2CCC(=O)NC2=O)C3=O)cc1-n1c(C)cc(OCc2ccc(F)cc2F)c(Br)c1=O (centres undefined)		55	
Cc1ccc(C(=O)NCCCCNc2cccc3c2C(=O)N(C2CCC(=O)NC2=O)C3=O)cc1-n1c(C)cc(OCc2ccc(F)cc2F)c(Br)c1=O (centres undefined)		8	
Cc1ccc(C(=O)NCCCCc2cn(CCOCCOCCOCCNc3cccc4c3C(=O)N(C3CCC(=O)NC3=O)C4=O)nn2)cc1-n1c(C)cc(OCc2ccc(F)cc2F)c(Br)c1=O (centres undefined)	26	78	
Cc1ccc(C(=O)NCCCCc2cn(CCCC(=O)NCCCCNc3cccc4c3C(=O)N(C3CCC(=O)N(C)C3=O)C4=O)nn2)cc1-n1c(C)cc(OCc2ccc(F)cc2F)c(Br)c1=O (centres undefined)			Activity [7]: inactive; Activity [16]: inactive; Activity [17]: inactive
C=C1c2cccc(NCCCCCCNC(=O)CCCn3cc(CCCCNC(=O)c4ccc(C)c(-n5c(C)cc(OCc6ccc(F)cc6F)c(Br)c5=O)c4)nn3)c2C(=O)N1C1CCC(=O)N(C)C1=O (centres undefined)			Activity [7]: inactive; Activity [16]: inactive; Activity [17]: inactive
Cc1ccc(C(=O)NCCCCc2cn(CC[C@H](NC(=O)OC(C)(C)C)C(=O)NCCCCNc3cccc4c3C(=O)N(C3CCC(=O)NC3=O)C4=O)nn2)cc1-n1c(C)cc(OCc2ccc(F)cc2F)c(Br)c1=O (some centres undefined)	93	81	
Cc1ccc(C(=O)NCCCCc2cn(CCOCCOCCOCCOCCNc3cccc4c3C(=O)N(C3CCC(=O)NC3=O)C4=O)nn2)cc1-n1c(C)cc(OCc2ccc(F)cc2F)c(Br)c1=O (centres undefined)	41	92	

More lines, main results first:

Activity [1] [%]	Activity [2] [%]	SMILES	other results
47	67	Cc1ccc(C(=O)NCCCCc2cn(CCCC(=O)NCCCCCCNc3cccc4c3C(=O)N(C3CCC(=O)NC3=O)C4=O)nn2)cc1-n1c(C)cc(OCc2ccc(F)cc2F)c(Br)c1=O (centres undefined)	
8		Cc1ccc(C(=O)NCCc2cn(CCCC(=O)NCCNc3cccc4c3C(=O)N(C3CCC(=O)NC3=O)C4=O)nn2)cc1-n1c(C)cc(OCc2ccc(F)cc2F)c(Br)c1=O (centres undefined)	
40	12	Cc1ccc(C(=O)NCCCCc2cn(CCCC(=O)NCCNc3cccc4c3C(=O)N(C3CCC(=O)NC3=O)C4=O)nn2)cc1-n1c(C)cc(OCc2ccc(F)cc2F)c(Br)c1=O (centres undefined)	
16	47	C=C1c2cccc(NCCCCCNC(=O)CCCn3cc(CCCCNC(=O)c4ccc(C)c(-n5c(C)cc(OCc6ccc(F)cc6F)c(Br)c5=O)c4)nn3)c2C(=O)N1C1CCC(=O)NC1=O (centres undefined)	
85	79	Cc1ccc(C(=O)NCCCCc2cn(CCCC(=O)NCCOCCOCCNc3cccc4c3C(=O)N(C3CCC(=O)NC3=O)C4=O)nn2)cc1-n1c(C)cc(OCc2ccc(F)cc2F)c(Br)c1=O (centres undefined)	
89	84	Cc1ccc(C(=O)NCCCCc2cn(CCCC(=O)NCCCCNc3cccc4c3C(=O)N(C3CCC(=O)NC3=O)C4=O)nn2)cc1-n1c(C)cc(OCc2ccc(F)cc2F)c(Br)c1=O (centres undefined)	Activity [3]: Active; Activity [4]: Active; Activity [5]: Active; DC50 [6]: 0.0272 µM; Activity [7]: Active; Activity [8]: Active; DC50 [9]: 0.0485 µM; Activity [10]: Active; Activity [11]: Active; Activity [12]: Active; DC50 [13]: 0.024 µM; Activity [14]: Active; DC50 [15]: 0.0489 µM
42	36	Cc1ccc(C(=O)NCCc2cn(CCCC(=O)NCCCNc3cccc4c3C(=O)N(C3CCC(=O)NC3=O)C4=O)nn2)cc1-n1c(C)cc(OCc2ccc(F)cc2F)c(Br)c1=O (centres undefined)	
91	84	Cc1ccc(C(=O)NCCCc2cn(CCCC(=O)NCCCCNc3cccc4c3C(=O)N(C3CCC(=O)NC3=O)C4=O)nn2)cc1-n1c(C)cc(OCc2ccc(F)cc2F)c(Br)c1=O (centres undefined)	
25	40	Cc1ccc(C(=O)NCCc2cn(CCCC(=O)NCCCCNc3cccc4c3C(=O)N(C3CCC(=O)NC3=O)C4=O)nn2)cc1-n1c(C)cc(OCc2ccc(F)cc2F)c(Br)c1=O (centres undefined)	
82	77	Cc1ccc(C(=O)NCCCCc2cn(CCCC(=O)NCCCCCNc3cccc4c3C(=O)N(C3CCC(=O)NC3=O)C4=O)nn2)cc1-n1c(C)cc(OCc2ccc(F)cc2F)c(Br)c1=O (centres undefined)	
87	74	Cc1ccc(C(=O)NCCCCc2cn(CCCC(=O)NCCCNc3cccc4c3C(=O)N(C3CCC(=O)NC3=O)C4=O)nn2)cc1-n1c(C)cc(OCc2ccc(F)cc2F)c(Br)c1=O (centres undefined)	
68	60	Cc1ccc(C(=O)NCCCc2cn(CCCC(=O)NCCCNc3cccc4c3C(=O)N(C3CCC(=O)NC3=O)C4=O)nn2)cc1-n1c(C)cc(OCc2ccc(F)cc2F)c(Br)c1=O (centres undefined)	
4		Cc1ccc(C(=O)NCCCCc2cn(CC[C@H](N)C(=O)NCCCCNc3cccc4c3C(=O)N(C3CCC(=O)NC3=O)C4=O)nn2)cc1-n1c(C)cc(OCc2ccc(F)cc2F)c(Br)c1=O (some centres undefined)	
